{"source": "ChEMBL document CHEMBL3627681", "about": "“Synthesis and biological evaluation of 1,3-diaryl pyrazole derivatives as potential antibacterial and anti-inflammatory agents” (2015)", "key": {"Staphylococcus aureus [1]": {"tested_on": "Staphylococcus aureus", "experiment": "Ratio of norfloxacin MIC to compound MIC for methicillin-resistant Staphylococcus aureus CCARM 3506 after 24 hrs by two-fold serial dilution method", "format": "functional"}, "Staphylococcus aureus [2]": {"tested_on": "Staphylococcus aureus", "experiment": "Antibacterial activity against Staphylococcus aureus RN4220 after 24 hrs by two-fold serial dilution method", "format": "functional", "settings": "RN4220, 24 h", "method_in_brief": "(§1)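 Broth microdilution in Mueller-Hinton broth. Bacteria grown to mid-log phase, diluted 1000-fold, and inoculated at 10⁵ CFU/mL. Test compounds in DMSO, final DMSO not above 0.05%, final concentrations 64-0.5 µg/mL. Incubation 24 h at 37 °C, growth read as absorbance at 650 nm. MIC taken as the lowest concentration giving complete growth inhibition. Run three times.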"}, "Candida albicans": {"tested_on": "Candida albicans", "experiment": "Antifungal activity against Candida albicans 7535 by two-fold serial dilution method", "format": "functional"}, "Mus musculus [3]": {"tested_on": "Mus musculus", "experiment": "Antiinflammatory activity in mouse assessed as inhibition of xylene-induced ear edema at 12.5 mg/kg, po administered 3 hrs before xylene challenge relative to control", "format": "functional", "method_in_brief": "(§2)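 Oral dosing-level study: compound suspended in 0.5% CMC-Na and given po at 25 or 12.5 mg/kg, 0.4 mL/20 g; vehicle controls received CMC-Na. Xylene ear challenge was applied 3 h after dosing. Edema was measured as the ear-plug weight difference and reported as % reduction versus vehicle controls.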"}, "Staphylococcus aureus [4]": {"tested_on": "Staphylococcus aureus", "experiment": "Antibacterial activity against methicillin-resistant Staphylococcus aureus CCARM 3506 after 24 hrs by two-fold serial dilution method", "format": "functional", "settings": "CCARM 3506, 24 h", "method_in_brief": "as §1"}, "Staphylococcus aureus [5]": {"tested_on": "Staphylococcus aureus", "experiment": "Antibacterial activity against Staphylococcus aureus 209 after 24 hrs by two-fold serial dilution method", "format": "functional", "settings": "Staphylococcus aureus, 209, 24 h", "method_in_brief": "as §1"}, "Streptococcus mutans": {"tested_on": "Streptococcus mutans", "experiment": "Antibacterial activity against Streptococcus mutans 3065 after 24 hrs by two-fold serial dilution method", "format": "functional", "settings": "Streptococcus mutans, 3065, 24 h", "method_in_brief": "(§3)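 Broth microdilution in Mueller-Hinton broth over final concentrations of 64–0.5. Bacteria were grown to mid-log phase and diluted 1000-fold, then inoculated at 10⁵ CFU/mL. Compounds were dissolved in DMSO, with final DMSO at most 0.05%. Plates were incubated 24 h at 37 °C and growth read as absorbance at 650 nm. MIC is the concentration giving complete growth inhibition. Three independent runs.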"}, "Pseudomonas aeruginosa [6]": {"tested_on": "Pseudomonas aeruginosa", "experiment": "Antibacterial activity against Pseudomonas aeruginosa 2004 after 24 hrs by two-fold serial dilution method", "format": "functional", "settings": "Pseudomonas aeruginosa, 2004, 24 h", "method_in_brief": "as §3"}, "Mus musculus [7]": {"tested_on": "Mus musculus", "experiment": "Antiinflammatory activity in mouse assessed as inhibition of xylene-induced ear edema at 25 mg/kg, po administered 3 hrs before xylene challenge relative to control", "format": "functional", "method_in_brief": "as §2"}, "Staphylococcus aureus [8]": {"tested_on": "Staphylococcus aureus", "experiment": "Antibacterial activity against quinolone-resistant Staphylococcus aureus CCARM 3505 after 24 hrs by two-fold serial dilution method", "format": "functional", "settings": "CCARM 3505, 24 h", "method_in_brief": "as §1"}, "Escherichia coli [9]": {"tested_on": "Escherichia coli", "experiment": "Antibacterial activity against Escherichia coli CCARM 1356 after 24 hrs by two-fold serial dilution method", "format": "functional", "settings": "CCARM 1356, 24 h", "method_in_brief": "as §3"}, "Staphylococcus aureus [10]": {"tested_on": "Staphylococcus aureus", "experiment": "Ratio of oxacillin MIC to compound MIC for methicillin-resistant Staphylococcus aureus CCARM 3506 after 24 hrs by two-fold serial dilution method", "format": "functional"}, "Salmonella typhimurium": {"tested_on": "Salmonella typhimurium", "experiment": "Antibacterial activity against Salmonella typhimurium 2421 after 24 hrs by two-fold serial dilution method", "format": "functional, Salmonella enterica subsp. enterica serovar Typhimurium", "settings": "Salmonella enterica, 2421, 24 h", "method_in_brief": "as §3"}, "Staphylococcus aureus [11]": {"tested_on": "Staphylococcus aureus", "experiment": "Antibacterial activity against quinolone-resistant Staphylococcus aureus CCARM 3519 after 24 hrs by two-fold serial dilution method", "format": "functional", "settings": "CCARM 3519, 24 h", "method_in_brief": "as §1"}, "Staphylococcus aureus [12]": {"tested_on": "Staphylococcus aureus", "experiment": "Antibacterial activity against methicillin-resistant Staphylococcus aureus CCARM 3167 after 24 hrs by two-fold serial dilution method", "format": "functional", "settings": "CCARM 3167, 24 h", "method_in_brief": "as §1"}, "Escherichia coli [13]": {"tested_on": "Escherichia coli", "experiment": "Antibacterial activity against Escherichia coli KCTC 1924 after 24 hrs by two-fold serial dilution method", "format": "functional", "settings": "KCTC 1924, 24 h", "method_in_brief": "as §3"}, "Pseudomonas aeruginosa [14]": {"tested_on": "Pseudomonas aeruginosa", "experiment": "Antibacterial activity against Pseudomonas aeruginosa 2742 after 24 hrs by two-fold serial dilution method", "format": "functional", "settings": "Pseudomonas aeruginosa, 2742, 24 h", "method_in_brief": "as §3"}, "Mus musculus [15]": {"tested_on": "Mus musculus", "experiment": "Antiinflammatory activity in mouse assessed as inhibition of xylene-induced ear edema at 50 mg/kg, po administered 24 hrs before xylene challenge relative to control", "format": "functional, organism-based", "method_in_brief": "(§4)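 Compound was homogenized in 0.5% CMC-Na and given orally at 50 mg/kg, 0.4 mL/20 g; controls got CMC-Na vehicle only. Xylene was applied to the ear 1, 2, 3, 4, 5 or 24 h after dosing. Edema was measured as the weight difference of 7 mm ear plugs and reported as % reduction versus vehicle controls.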"}, "Mus musculus [16]": {"tested_on": "Mus musculus", "experiment": "Antiinflammatory activity in mouse assessed as inhibition of xylene-induced ear edema at 50 mg/kg, po administered 4 hrs before xylene challenge relative to control", "format": "functional", "method_in_brief": "as §4"}, "Mus musculus [17]": {"tested_on": "Mus musculus", "experiment": "Antiinflammatory activity in mouse assessed as inhibition of xylene-induced ear edema at 50 mg/kg, po administered 3 hrs before xylene challenge relative to control", "format": "functional", "method_in_brief": "as §4"}, "Mus musculus [18]": {"tested_on": "Mus musculus", "experiment": "Antiinflammatory activity in mouse assessed as inhibition of xylene-induced ear edema at 50 mg/kg, po administered 1 hr before xylene challenge relative to control", "format": "functional", "settings": "read-out: INH", "method_in_brief": "as §4"}, "Mus musculus [19]": {"tested_on": "Mus musculus", "experiment": "Antiinflammatory activity in mouse assessed as inhibition of xylene-induced ear edema at 50 mg/kg, ip administered 30 mins before xylene challenge relative to control", "format": "functional", "method_in_brief": "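Mice received compound freshly dissolved in DMSO, 50 mg/kg ip at 0.05 mL/20 g body weight; vehicle controls got DMSO alone. After 30 min, 20 µL xylene was applied to the right ear. After a further 30 min, 7 mm plugs were cut from treated and untreated ears and edema taken as their weight difference. Result is % edema reduction versus vehicle controls.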"}, "Staphylococcus aureus [20]": {"tested_on": "Staphylococcus aureus", "experiment": "Antibacterial activity against Staphylococcus aureus 503 after 24 hrs by two-fold serial dilution method", "format": "functional", "settings": "Staphylococcus aureus, 503, 24 h", "method_in_brief": "as §1"}, "Mus musculus [21]": {"tested_on": "Mus musculus", "experiment": "Antiinflammatory activity in mouse assessed as inhibition of xylene-induced ear edema at 50 mg/kg, po administered 5 hrs before xylene challenge relative to control", "format": "functional", "method_in_brief": "as §4"}, "Mus musculus [22]": {"tested_on": "Mus musculus", "experiment": "Antiinflammatory activity in mouse assessed as inhibition of xylene-induced ear edema at 50 mg/kg, po administered 2 hrs before xylene challenge relative to control", "format": "functional", "settings": "read-out: INH", "method_in_brief": "as §4"}}, "note": "Activity calls are given as the source filed them. The rule behind the calls is not given here."}
{"compound": "N=C(N)N/N=C/c1cn(-c2ccccc2)nc1-c1cccc(Cl)c1", "values": [{"measurement": "Ratio", "setting": "Staphylococcus aureus [1]", "result": 4}, {"measurement": "MIC", "setting": "Staphylococcus aureus [2]", "result": 2, "unit": "µg/mL"}, {"measurement": "MIC", "setting": "Candida albicans", "result": 1, "unit": "µg/mL"}, {"measurement": "inhibition in vivo at 12.5 mg/kg", "setting": "Mus musculus [3]", "result": 56.7, "unit": "%"}, {"measurement": "MIC", "setting": "Staphylococcus aureus [4]", "result": 1, "unit": "µg/mL"}, {"measurement": "MIC", "setting": "Staphylococcus aureus [5]", "result": 2, "unit": "µg/mL"}, {"measurement": "MIC", "setting": "Streptococcus mutans", "result": 8, "unit": "µg/mL"}, {"measurement": "MIC", "setting": "Pseudomonas aeruginosa [6]", "result": "> 64", "unit": "µg/mL"}, {"measurement": "inhibition in vivo at 25 mg/kg", "setting": "Mus musculus [7]", "result": 39.3, "unit": "%"}, {"measurement": "MIC", "setting": "Staphylococcus aureus [8]", "result": 2, "unit": "µg/mL"}, {"measurement": "MIC", "setting": "Escherichia coli [9]", "result": 16, "unit": "µg/mL"}, {"measurement": "Ratio", "setting": "Staphylococcus aureus [10]", "result": 64}, {"measurement": "MIC", "setting": "Salmonella typhimurium", "result": 8, "unit": "µg/mL"}, {"measurement": "MIC", "setting": "Staphylococcus aureus [11]", "result": 2, "unit": "µg/mL"}, {"measurement": "MIC", "setting": "Staphylococcus aureus [12]", "result": 1, "unit": "µg/mL"}, {"measurement": "MIC", "setting": "Escherichia coli [13]", "result": 1, "unit": "µg/mL"}, {"measurement": "MIC", "setting": "Pseudomonas aeruginosa [14]", "result": "> 64", "unit": "µg/mL"}, {"measurement": "inhibition", "setting": "Mus musculus [15]", "result": "inactive"}, {"measurement": "inhibition in vivo at 50 mg/kg", "setting": "Mus musculus [16]", "result": 4.39, "unit": "%"}, {"measurement": "inhibition in vivo at 50 mg/kg", "setting": "Mus musculus [17]", "result": 50.9, "unit": "%"}, {"measurement": "inhibition in vivo at 50 mg/kg", "setting": "Mus musculus [18]", "result": 26.9, "unit": "%"}, {"measurement": "inhibition in vivo at 50 mg/kg", "setting": "Mus musculus [19]", "result": 93.6, "unit": "%"}, {"measurement": "MIC", "setting": "Staphylococcus aureus [20]", "result": 2, "unit": "µg/mL"}, {"measurement": "inhibition in vivo at 50 mg/kg", "setting": "Mus musculus [21]", "result": 35.2, "unit": "%"}]}
{"compound": "COc1ccc2c(c1)c(CC(=O)O)c(C)n2C(=O)c1ccc(Cl)cc1", "note": "[INDOMETHACIN]", "values": [{"measurement": "inhibition in vivo at 12.5 mg/kg", "setting": "Mus musculus [3]", "result": 56.3, "unit": "%"}, {"measurement": "inhibition in vivo at 25 mg/kg", "setting": "Mus musculus [7]", "result": 53.9, "unit": "%"}, {"measurement": "inhibition in vivo at 50 mg/kg", "setting": "Mus musculus [22]", "result": 9.93, "unit": "%"}, {"measurement": "inhibition", "setting": "Mus musculus [15]", "result": "inactive"}, {"measurement": "inhibition in vivo at 50 mg/kg", "setting": "Mus musculus [16]", "result": 34.9, "unit": "%"}, {"measurement": "inhibition in vivo at 50 mg/kg", "setting": "Mus musculus [17]", "result": 23, "unit": "%"}, {"measurement": "inhibition in vivo at 50 mg/kg", "setting": "Mus musculus [18]", "result": 29.7, "unit": "%"}, {"measurement": "inhibition in vivo at 50 mg/kg", "setting": "Mus musculus [19]", "result": 45.2, "unit": "%"}, {"measurement": "inhibition in vivo at 50 mg/kg", "setting": "Mus musculus [21]", "result": 26.9, "unit": "%"}]}
